From ChEMBL document CHEMBL3588851, “Antiviral Matrine-Type Alkaloids from the Rhizomes of Sophora tonkinensis” (J Nat Prod, 2015)
pIC50: −log10 of the molar value. Calls of active or inactive are those of the source. No cut-off for these calls is given here.

Key:
[1] = Cytotoxic activity against African green monkey Vero cells assessed as cytopathogenic effect incubated for 48 hrs; type: cell-based; settings: chlorocebus sabaeus, read-out: TC50
Summary of the method: (§1)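 Cells plated in 96-well plates; after 24 h, monolayers exposed to various concentrations of compound for 48 h at 37 °C, 5% CO2. Toxicity monitored by cytopathogenic effect (CPE). Median toxic concentration (TC50) calculated by the Reed and Muench method.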

Coxsackievirus B3 [2] = test: Antiviral activity against coxsackievirus B3 infected in African green monkey Vero cells assessed as inhibition of virus-induced cytopathogenic effect dosed 1 hr after viral adsorption; type: functional, organism-based; settings: Enterovirus B
Summary of the method: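 Confluent Vero monolayers were infected with 100 TCID50 CVB3 and adsorbed for 1 h at 37 °C. They were then washed with PBS and kept at 37 °C in MEM plus 2% FBS, with or without a range of compound concentrations. Ribavirin served as positive control.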

[3] = Selectivity index, ratio of TC50 for African green monkey Vero cells to IC50 for coxsackievirus B3 infected in African green monkey Vero cells; type: toxicity, cell-based; settings: read-out: Selectivity Index
Summary of the method: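 SI = TC50/IC50. TC50 from 48 h CPE-monitored Vero toxicity, calculated by Reed and Muench. IC50 from Vero monolayers infected with 100 TCID50 CVB3, adsorbed 1 h at 37 °C, PBS-washed, then maintained in MEM + 2% FBS with compound at 37 °C.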

Influenza A virus [4] = test: Antiviral activity against influenza A virus (A/Hanfang/359/95(H3N2)) infected in MDCK cells assessed as inhibition of virus-induced cytopathogenic effect at maximal nontoxic concentration dosed 1 hr after viral adsorption; type: functional, organism-based
Coxsackievirus B3 [5] = test: Antiviral activity against coxsackievirus B3 infected in African green monkey Vero cells assessed as inhibition of virus-induced cytopathogenic effect at maximal nontoxic concentration dosed 1 hr after viral adsorption; type: functional, organism-based
Summary of the method: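 Confluent Vero monolayers in 96-well plates infected with 100 TCID50 CVB3. After 1 h adsorption at 37 °C, cells washed with PBS. Then incubated at 37 °C in maintenance medium (MEM + 2% FBS) with or without compound, tested at its maximal nontoxic concentration.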

[6] = Cytotoxic activity against MDCK cells assessed as cytopathogenic effect incubated for 48 hrs; type: cell-based, Canis lupus familiaris; settings: dog, read-out: TC50; summary of the method: as §1
Influenza A virus [7] = test: Antiviral activity against influenza A virus (A/Hanfang/359/95(H3N2)) infected in MDCK cells assessed as inhibition of virus-induced cytopathogenic effect dosed 1 hr after viral adsorption; type: functional, organism-based
[8] = Selectivity index, ratio of TC50 for […] MDCK cells to IC50 for influenza A virus (A/Hanfang/359/95(H3N2)); type: toxicity, cell-based; settings: read-out: Selectivity Index
Summary of the method: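 SI is TC50/IC50. TC50: MDCK cells were plated for 24 h, then exposed to graded compound concentrations for 48 h at 37 °C in 5% CO2, scored by CPE, and calculated by Reed–Muench. IC50 came from the H3N2-infected MDCK assay, with 1 h adsorption and then compound in MEM plus 2% FBS.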

Coxsackievirus B3 [9] = test: Antiviral activity against coxsackievirus B3 infected in African green monkey Vero cells assessed as inhibition of virus-induced cytopathogenic effect dosed 1 hr after viral adsorption relative to ribavirin; type: functional

| SMILES | inhibition (Influenza A virus [4]) | inhibition (Coxsackievirus B3 [5]) | pIC50 (Influenza A virus [7]) | selectivity ratio [8] | other results |
| --- | --- | --- | --- | --- | --- |
| O=C1CCC[C@@H]2[C@H]3CCCN4CCC[C@@](O)(CN12)[C@@H]34 | inactive | – | – | – | CC50 at 48 h [1]: > 757 µM; pIC50 (Coxsackievirus B3 [2]): 3.60; selectivity ratio [3]: > 3 |
| O=C1CCC[C@@H]2[C@H]3C[C@H](O)CN4CCC[C@@H](CN12)[C@@H]34 | inactive | inactive | – | – | – |
| O=C1C=CC[C@@H]2[C@H]3CCCN4CCC[C@@](O)(CN12)[C@@H]34 | – | inactive | 3.36 | > 1.7 | CC50 at 48 h [6]: > 762 µM |
| O=C1[C@@H](O)CC[C@@H]2[C@H]3CCC[N+]4([O-])CCC[C@@H](CN12)[C@@H]34 (some centres not stated) | inactive | inactive | – | – | – |
| O=C1C=CC[C@@H]2[C@H]3CCC[N+]4([O-])CCC[C@@H](CN12)[C@@H]34 (some centres not stated) [OXYSOPHOCARPINE] | – | inactive | 3.39 | > 1.9 | CC50 at 48 h [6]: > 762 µM |
| O=C1C=C[C@@H](O)[C@@H]2[C@H]3CCC[N+]4([O-])CCC[C@@H](CN12)[C@@H]34 (some centres not stated) | inactive | – | – | – | CC50 at 48 h [1]: 115 µM; pIC50 (Coxsackievirus B3 [2]): 4.57; selectivity ratio [3]: 4.3; Ratio IC50 (Coxsackievirus B3 [9]): 45 |
| O=C1CCC[C@@H]2[C@H]3CCCN4CCC[C@@H](CN12)[C@@H]34 | inactive | inactive | – | – | – |
| O=C1CC=C[C@@H]2[C@H]3CCCN4CCC[C@@](O)(CN12)[C@@H]34 | inactive | inactive | – | – | – |
| NC(=O)c1ncn([C@@H]2O[C@H](CO)[C@@H](O)[C@H]2O)n1 [RIBAVIRIN] | – | – | – | 813 | pIC50 (Coxsackievirus B3 [2]): 2.92; selectivity ratio [3]: 6.8 |
| O=C1C=C[C@H](O)[C@@H]2[C@H]3CCCN4CCC[C@@H](CN12)[C@@H]34 | – | inactive | 4.07 | 5.7 | CC50 at 48 h [6]: 479 µM |
| O=C1CCC[C@@H]2[C@H]3CCC[N+]4([O-])CCC[C@@H](CN12)[C@@H]34 (some centres not stated) | inactive | inactive | – | – | – |
| O=C1C=CC[C@@H]2[C@H]3C[C@H](O)CN4CCC[C@@H](CN12)[C@@H]34 | inactive | – | – | – | CC50 at 48 h [1]: > 762 µM; pIC50 (Coxsackievirus B3 [2]): 3.71; selectivity ratio [3]: > 3.9 |
| O=C1C=C[C@@H](O)[C@@H]2[C@H]3CCCN4CCC[C@@H](CN12)[C@@H]34 | – | inactive | 3.62 | > 3.1 | CC50 at 48 h [6]: > 762 µM |
| O=C1[C@@H](O)CC[C@@H]2[C@H]3CCCN4CCC[C@@H](CN12)[C@@H]34 | inactive | – | – | – | CC50 at 48 h [1]: 757 µM; pIC50 (Coxsackievirus B3 [2]): 3.73; selectivity ratio [3]: 4.1 |
| O=C1C=CC[C@@H]2[C@H]3CCCN4CCC[C@@H](CN12)[C@@H]34 | inactive | inactive | – | – | – |
| O=c1cccc2n1C[C@@H]1CCCN3CCC[C@H]2[C@H]13 | – | inactive | 4.20 | 4.3 | CC50 at 48 h [6]: 273 µM |
| CCOC(=O)C1=C[C@@H](OC(CC)CC)[C@H](NC(C)=O)[C@@H](N)C1 [OSELTAMIVIR] | – | – | 5.97 | 2870 | – |
| O=C1CCC[C@@H]2[C@H]3CCC[N+]4([O-])CCC[C@@](O)(CN12)[C@@H]34 (some centres not stated) | inactive | inactive | – | – | – |
| O=C1C=CC[C@@H]2[C@H]3CCC[N+]4([O-])CCC[C@@](O)(CN12)[C@@H]34 (some centres not stated) | – | inactive | – | – | – |
